From PubChem
Rin1-Abl PPI inh: blocks binding of human Rin1 to Abl; P00519+Q13671; TR-FRET Rin1/Abl binding, biochemical; inhibition, % at 7.35 µM; 360,000 tested, 0.4% active; AID 588664; in the data active = inhibition above about 5%, passing the limit was not always enough
TbMetRS inhib: blocks T. brucei methionyl-tRNA synthetase activity | AID 624268 | purified T. brucei MetRS, ATP depletion, Kinase-Glo luminescence | 360,000 tested, 0.4% active | inhibition, % at 11.9 µM;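 active = inhibition above a per-plate cutoff of the control wells' mean inhibition plus 3 SD, cut at about 5.5% in these data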
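Assay system: T. brucei methionyl-tRNA synthetase, purified | Medium: HEPES buffer with MgCl2, KCl, DTT, spermine, BSA, pyrophosphatase | Compound: 11.9 µM single point | Incubation: 15 min enzyme-compound preincubation, 2 h reaction, 10 min detection, 25 °C | Measured by: Kinase-Glo luciferase luminescence reporting remaining unconsumed ATP | Measure: % inhibition normalized to control-well medians | Replication: Singlicate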
Rev-erbA mod: modulates human Rev-erb alpha binding to DNA; Rev-erbα–FITC-DNA binding, fluorescence polarization, 90 min; 370,000 tested, 0.79% active; activity, % at 10 µM; P20393;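 active = activity above about 14%, limit read from the data; passing the limit was not always enough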
Target sequence (P20393 whole entry, looked up): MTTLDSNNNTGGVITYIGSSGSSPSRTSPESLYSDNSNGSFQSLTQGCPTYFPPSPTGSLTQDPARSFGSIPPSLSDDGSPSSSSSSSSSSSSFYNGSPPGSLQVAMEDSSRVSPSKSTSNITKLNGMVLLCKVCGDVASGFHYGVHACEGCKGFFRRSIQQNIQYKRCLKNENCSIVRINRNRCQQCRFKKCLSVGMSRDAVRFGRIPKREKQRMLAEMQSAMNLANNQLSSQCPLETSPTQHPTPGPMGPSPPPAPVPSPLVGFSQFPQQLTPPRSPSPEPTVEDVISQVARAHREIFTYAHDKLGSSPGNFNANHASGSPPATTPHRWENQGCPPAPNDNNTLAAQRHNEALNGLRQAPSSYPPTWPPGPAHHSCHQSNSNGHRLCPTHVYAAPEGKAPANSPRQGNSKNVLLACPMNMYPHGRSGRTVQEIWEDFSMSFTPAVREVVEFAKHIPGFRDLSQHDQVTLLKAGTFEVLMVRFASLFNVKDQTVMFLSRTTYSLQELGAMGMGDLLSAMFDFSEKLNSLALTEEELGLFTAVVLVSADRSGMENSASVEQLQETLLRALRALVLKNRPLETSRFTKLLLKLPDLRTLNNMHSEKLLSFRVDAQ
PG9 binder: small molecules binding HIV-1 gp120 antibody PG9; TR-FRET gp120-PG9 antibody binding; inhibition, % at 6.7 µM; 360,000 tested, 0.43% active; in the data active = inhibition above about 8.5%
Rev-erbA confirm: confirmation of modulators of human Rev-erb alpha DNA binding; activation, % at 25 µM; 3,000 tested, 61% active; Rev-erb alpha FITC-DNA binding, fluorescence polarization, 90 min; shares compounds with Rev-erbA mod;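 active = activation at or above a set limit, or at least 3 SD above the negative control mean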
RORg counter: RORgamma DNA-binding activity, dose-response counter-screen | IC50, µM | purified RORgamma protein-FITC-DNA binding, fluorescence polarization | 910 tested, 8% active | shares compounds with Rev-erbA mod;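 active = Compounds whose fitted half-maximal concentration for disrupting protein-DNA binding is below 10 micromolar; the record names Rev-erb in its text, so the target is in doubt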
Numbers stand for hits; . = inactive; / = not tested or not shown. The list is not random: actives were taken first. Their share in the collection is about 1.8%.

SMILES	Rin1-Abl PPI inh	TbMetRS inhib	Rev-erbA mod	PG9 binder	Rev-erbA confirm	others
Cc1ccccc1/C=C/c1cc[n+](C)cc1	.	.	.	.	/
C#CCOCCOCCOCCNc1nc(N2CCN(C(=O)CCCCCCCCCCNC(=O)[C@@H](CCSC)n3cc(CCO)nn3)CC2)nc(N2CCN(C(=O)CCCCCCCCCCNC(=O)[C@@H]([C@H](C)O)n3cc(C)nn3)CC2)n1	.	.	.	.	/
O=C(O)CCSc1nc2ccc(Br)cc2[nH]1	.	.	.	.	/
C[n+]1ccc2[nH]c3ccccc3c2c1	.	.	.	.	/
CN1c2ccccc2Sc2ccc(CC(=O)O)cc21	/	/	.	/	/
Oc1ccc(N=Cc2ccc(O)c(O)c2)cc1	.	.	/	/	/
COc1cc(OC)cc(-c2oc(=O)c3cc(OC)c(OC)cc3c2C#CCCCO)c1	.	.	31.7	.	.
COc1ccccc1C(=O)Nc1nnc(-c2ccc(F)cc2)s1	.	.	36.1	.	38.6	RORg counter=.
O=C(C[C@@H]1C/C=C\CCC(=O)O[C@H](c2ccccc2)CNC1=O)N[C@H](CO)Cc1ccccc1	.	.	.	.	/
O=C(O)c1nc2nc(Cl)c(Cl)nc2[nH]1	.	.	.	.	/
Cc1ccc2nc(-c3ccc(NC(=O)CSc4nnc(Cc5cccs5)n4C)cc3)sc2c1	/	/	43.4	/	24.8
Cc1ccn2c(NC3CCCCC3)c(-c3ccc(SC4CCCCC4)cc3)nc2c1	/	.	33	.	15
CCOC(=O)CSc1nnc(-c2cccs2)n1-c1ccccc1	.	.	.	.	/
O[C@H]1C[C@H](c2ccccc2)N(Cc2cccs2)C[C@@H]1n1cc(C2CC2)nn1	.	.	18	.	.
O=C(NCc1ccccn1)c1ccc(Cn2c(=S)[nH]c3ccccc3c2=O)cc1	.	.	.	.	/
COC(=O)c1ccc(CNC(=O)CSC(C)C(=O)Nc2cc(C)on2)cc1 (configuration not stated)	.	.	.	.	/
COc1ccc(C(=O)Nc2ccc(C(=O)Nc3cccnc3)cc2)cc1	.	.	26	.	24
CCN(CC)CCCNc1ccc2ncn3c4ccc(O)cc4c(=O)c1c23	.	.	91.5	.	50.4
CN(C(=O)COC(=O)c1c2c(nc3ccccc13)CCCC2)c1c(N)n(Cc2ccccc2)c(=O)[nH]c1=O	.	.	.	.	/
O=C(CSc1nc2ccccc2c(=O)n1-c1ccc(F)c(Cl)c1)Nc1cccc(S(=O)(=O)N2CCOCC2)c1	.	.	37.9	.	19.3
Cn1ccc(-c2ccccc2)c(C#N)c1=O	.	.	.	.	/
Cc1ccc[n+](-c2nc([O-])sc2/C=N/Nc2ccc([N+](=O)[O-])cc2)c1	.	.	26.5	.	.
CCOC(=O)C1=CN(C)CCC1=O	.	.	.	.	/
C=C1C(C(=O)Nc2ccc(OC)cc2)C1C(=O)Nc1ccc(OC)cc1 (configuration not stated)	.	.	.	.	/
COc1ccccc1C(=O)Nc1nnc(S(=O)(=O)N2CCN(c3ccc(F)cc3)CC2)s1	.	.	17.6	.	.
SMILES	Rin1-Abl PPI inh	TbMetRS inhib	Rev-erbA mod	PG9 binder	Rev-erbA confirm	others
Cc1cccc(C)c1OC(=O)CSc1nnc(-c2ccccc2O)o1	.	.	29	.	26
COc1ccc(-c2oc3ccccc3c(=O)c2OC(=O)c2ccc(C)cc2)cc1	.	.	21.6	.	35.5	RORg counter=.
O=C(CCNS(=O)(=O)c1ccccc1C(F)(F)F)NC1CCCCCC1	.	.	.	.	/
CCOC(=O)C1=C(C)c2ccccc2OC1(CC)C(=O)OCC (configuration not stated)	.	.	.	.	/
COC(=O)c1cc2c(c3c4cc(F)ccc4n(S(=O)(=O)c4cccc(C)c4)c13)C(=O)N(Cc1ccc(N(C)C)cc1)C2	/	/	27	.	.
CCc1ccc(-n2c(SCC(=O)Nc3cccc(S(=O)(=O)NC4=NCCCCC4)c3)nc3ccccc3c2=O)cc1	.	.	.	.	/
O=C(CSc1nnc(-c2cccs2)o1)c1ccc2c(c1)OCO2	/	/	115	/	134	RORg counter=.
COc1cccc([C@@H]2NC(=O)C/C=C/[C@H](C)[C@H](c3cccc(OC)c3)NC(=O)C/C=C/[C@@H]2C)c1	/	/	.	/	/
COC(=O)c1ccc(NC(=O)c2ccc3c(c2)C(=O)N(C)C3=O)cc1	.	.	52	.	34	RORg counter=.
CC(=O)c1cccc(S(=O)(=O)N2CCN(c3nc4cc(C)cc(C)c4cc3C#N)CC2)c1	.	.	174.3	.	137.4
CC(C)(O)CN(C(=O)c1ccccc1)C1CCCCC1	.	.	.	.	/
C/C=C/c1cccc(-c2nc(C(=O)N3CCN(C)CC3)cc3c2[C@@H](CCO)N(C(=O)NC(C)C)C3)c1	/	.	.	.	/
COc1cccc(C(=O)N=c2sc3c(C)ccc(OC)c3n2C)c1	.	.	23.6	.	.
O=C(CSc1nnc(-c2ccc(Cl)cc2)n1-c1ccccc1)Nc1ccc(Oc2ccccc2)cc1	/	/	22	/	.
COc1ccc(C(=O)Nc2cccc(-c3cnc4ccccc4n3)c2)cc1	.	.	26	.	.
C=CCn1c(C)c(/C=C/c2cc[n+](C)cc2)c2ccccc21	.	.	237.4	.	212.6	RORg counter=.
COc1ccc(C2Nc3cccc4cccc(c34)N2)cc1	.	.	.	.	/
COc1cc(C(=O)Nc2cc(-c3nc4cc(C)ccc4o3)ccc2C)cc(OC)c1OC	.	.	.	.	/
COCCCNC(=O)c1ccc2sc(C3=C[C@@H](O)[C@@H](O)[C@@H](CO)O3)nc2c1	.	.	.	.	/
O=C(/C=C\Nc1ccc2c(c1)OCO2)c1ccccn1	.	.	28.3	.	.
CCc1nnc(NC(=O)CSc2nc3cc4c(cc3cc2CC)OCCO4)s1	.	.	89.7	.	36.0	RORg counter=.
Cc1ccc(NC(=S)Nc2ccc(S(=O)(=O)N3CCOCC3)cc2)cc1S(=O)(=O)N1CCOCC1	.	.	17	.	.
Cc1nc2ccc(C(=O)OCc3nnc(-c4ccccc4)o3)cc2nc1C	.	.	.	.	/
CCOC(=O)c1sc(NC(=O)CSc2nc3c(c(-c4ccc(OC)cc4)c2C#N)CCCC3)c(C#N)c1C	.	.	31.7	.	21.9
O=C(Cc1cccs1)NCc1cccc(Cl)c1	.	.	.	.	/
SMILES	Rin1-Abl PPI inh	TbMetRS inhib	Rev-erbA mod	PG9 binder	Rev-erbA confirm	others
O=S(=O)(/N=C(/Nc1nc2ccccc2s1)c1ccccc1)c1ccc(F)cc1	.	.	19.1	.	.
Cc1nc2ccc(N=NC3=C(O)CC(C)(C)CC3=O)cc2s1	.	.	.	.	/
COc1ccc(CCn2c(O)c(C=Nc3cccc(F)c3)c(=O)[nH]c2=O)cc1OC	.	.	38	.	.
C(#Cc1c(-c2ccsc2)sc2ccccc12)c1ccsc1	.	.	.	.	/
COc1cccc2c(=O)c(SC(F)(F)C(F)C(F)(F)F)c(C)[nH]c12 (configuration not stated)	.	.	.	.	/
CCOC(=O)c1sc(NC(=S)NC(=O)c2ccccc2)nc1C	.	.	20	.	.
C[C@H](O)Cc1cn(-c2cc3cc(C#Cc4ccsc4)ccc3oc2=O)nn1	.	.	17.9	.	.
